Test results taken from PMC3306454 (ACS Chemical Biology, 2012).
Values joined by “and” are separate entries in the source; they are usually repeats but may differ in a detail not shown here. Equal entries are not always repeated. “Also recorded” adds a separate entry of the source.

Assays:
[1] = tested on: RNA 1×1 nucleotide internal loops and fully paired RNA; assay: Competition dialysis, binding selectivity; details: 1 µM ligand, 1.6 µM RNA, 24 h
Method in brief: (§1)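 RNAs were run-off transcribed, carried internal loops in a GNRA-hairpin cassette with a fully paired control, and were PAGE-purified. They were folded by heating at 60 °C for 5 min, then slow cooling. Dialysis units with 1.6 μM RNA stood against 1 μM ligand in buffer (8 mM NaH2PO4, 185 mM NaCl, 1 mM EDTA, pH 7.2), stirred 200 rpm, 24 h, 20–22 °C. SDS was added (1% final); Ct was measured spectrophotometrically; Cb = Ct − Cf.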

[2] = target: RNA 5’CAG/3’GUC (fully paired RNA); assay: Fluorescence anisotropy direct binding assay; details: read-out: Dissociation constant, 5’CAG/3’GUC
Method in brief: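 The RNA was made by run-off transcription and PAGE-purified, then folded by heating at 60 °C. Anisotropy was read at ex 368 nm and em 500 nm. Kd came from a quadratic binding fit of anisotropy versus RNA concentration.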

[3] = target: RNA containing the 5’CAG/3’GAC motif; assay: Fluorescence anisotropy direct binding assay; details: read-out: Dissociation constant, 5’CAG/3’GAC
Method in brief: (§2)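 RNA was titrated into 50 nM fluorescent test compound in Affinity Buffer (20 mM HEPES pH 7.5, 5 mM KCl, 150 mM NaCl, 1 mM MgCl2), equilibrating 5 min between additions. Anisotropy was read at ex 368 / em 500 nm and plotted against RNA concentration. Kd came from a quadratic binding equation fit.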

[4] = tested on: RNA containing 5’CUG/3’GUC; assay: Fluorescence anisotropy direct binding assay
Method in brief: as §2

[5] = tested on: RNA containing 5’CGG/3’GGC; assay: Fluorescence anisotropy direct binding assay
Method in brief: as §2

RNA 5’CCG/3’GCG = assay: Fluorescence anisotropy direct binding assay
Method in brief: as §2

[6] = tested on: RNA displaying 5’CAG/3’GAC motif; assay: Optical melting experiments; format: binding; details: for ΔTm (1 equiv.): one equivalent of ligand; for ΔTm (2 equiv.): two equivalents of ligand
Method in brief: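 RNA in Affinity Buffer was denatured at 90 °C and cooled to 15 °C, with ligand at 1 or 2 equivalents. Absorbance at 260 nm was recorded against temperature at 1 °C/min. Tm was calculated as ΔH°×1000/ΔS° − 273.15.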

RNA 5’CAG/3’GCC = assay: Competition dialysis; format: binding; details: bound ligand relative to amount of RNA target
Method in brief: as §1

RNA 5’CAG/3’GAC = assay: Competition dialysis; format: binding; details: bound ligand relative to amount of RNA target
Method in brief: as §1

[7] = tested on: HD patient-derived fibroblasts expressing r(CAG)69; assay: RT-PCR splicing assay in HD fibroblasts; format: cell-based, Human; details: for Effect on ATP2A1 splicing: initial screen, 100 µM, both cellular models
Method in brief: (§3)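 Fibroblasts were grown in MEM with 10% FBS and nonessential amino acids. SK-N-MC cells, with or without stable r(CAG)74, were grown in DMEM with 10% FBS. At ~60% confluence they received test compound at 50–300 μM final (water for untreated) for 48 h. ~1 μg total RNA was reverse transcribed with random primers, followed by RT-PCR, 2% agarose and ethidium staining. Normal isoform fraction was the normal band over total; ≥6 experiments, two-tailed t test versus untreated.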

[8] = tested on: HD fibroblasts and neuroblastoma cellular models; assay: Cell morphology; format: cell-based, Human; details: for Toxicity as assessed by cell morphology: initial screen, 100 µM, both cellular models
Method in brief: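 HD patient fibroblasts (r(CAG)69) and SK-N-MC neuroblastoma cells stably expressing r(CAG)74 were grown to ~60% confluence. Fresh medium with test compound was added: 100 μM for the screen, 50–300 μM for the dose series, water for untreated. Cells were kept 48 h, and microscopic images of cell morphology served as the toxicity estimate.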

r(CAG)12-MBNL1 complex = assay: TR-FRET assay, disruption of the r; format: biochemical
[9] = tested on: SK-N-MC neuroblastoma cells stably expressing r(CAG)74; assay: RT-PCR splicing assay in neuroblastoma; format: cell-based, Human
Method in brief: as §3

[10] = tested on: normal neuroblastoma cell line / control cell lines that do not express r(CAG)exp; assay: RT-PCR splicing assay in control cell lines; format: cell-based, Human
Method in brief: as §3

[11] = tested on: nuclear r(CAG)exp foci in HD-derived fibroblasts; assay: FISH of nuclear r; format: cell-based, Human
Method in brief: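 Fibroblasts (HD line GM04281: r(CAG)17 and r(CAG)69 HTT alleles) at ~60% confluence were given test compound at 50−300 μM final, or water, for 48 h. Cells were fixed in 4% PFA/PBS at 4 °C, prehybridized (30% formamide, 2X SSC, 10 min), and hybridized with a 5′-Cy3, LNA-modified (CTG)6-CA probe. Washes were at 45 °C then 37 °C, and foci were imaged by fluorescence microscopy.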

[12] = neuroblastoma cells expressing r(CAG)74, 48 h

O=C1c2c(O)ccc(O)c2C(=O)c2c(NCCNCCO)ccc(NCCNCCO)c21 [MTX, Mitoxantrone]
Binding preference among RNAs [1]: slight preference for 5’CCG/3’GAC while it discriminates against 5’CUG/3’GCC

Nc1ccc2cc3ccc(N)cc3nc2c1 [proflavin, Proflavin]
Binding preference among RNAs [1]: little preference for binding to a fully paired RNA or any of the RNAs with 1×1 nucleotide internal loops

COc1cccc2c1C(=O)c1c(O)c3c(c(O)c1C2=O)C[C@@](O)(C(C)=O)C[C@@H]3O[C@H]1C[C@H](N)[C@H](O)[C@H](C)O1 [DNM, Daunomycin]
Binding preference among RNAs [1]: prefers to bind 5’CCG/3’GAC

CN(C)c1ccc2cc3ccc(N(C)C)cc3nc2c1 [AO, Acridine Orange]
Binding preference among RNAs [1]: little preference for binding to a fully paired RNA or any of the RNAs with 1×1 nucleotide internal loops

COc1ccc2nc3cc(Cl)ccc3c(N)c2c1 [ACMA, 9-amino-6-chloro-2-methoxy acridine]
Binding preference among RNAs [1]: binds preferentially to the fully paired RNA and the RNA displaying 5’CCG/3’GCC

N=C(N)c1ccc(-c2cc3ccc(C(=N)N)cc3[nH]2)cc1 [DAPI, 4',6-diamidino-2-phenylindole]
Kd [2]: > 3000 nM | Kd [3]: 220 ± 60 nM | Fold weaker binding to 5’CUG/3’GUC than to 5’CAG/3’GAC ([4]; fluorescence anisotropy): approximately 2.5 fold | Kd ([4]; read-out: Dissociation constant, 5’CUG/3’GUC, direct binding assay): 550 ± 200 nM | Fold weaker binding to 5’CGG/3’GGC than to 5’CAG/3’GAC ([5]; fluorescence anisotropy): approximately 2.5 fold | Kd ([5]; read-out: Dissociation constant, 5’CGG/3’GGC, direct binding assay): 500 ± 100 nM | Fold weaker binding to 5’CCG/3’GCC than to 5’CAG/3’GAC (RNA 5’CCG/3’GCG; fluorescence anisotropy): ~ 5 fold | Kd (RNA 5’CCG/3’GCG; read-out: Dissociation constant, 5’CCG/3’GCG, direct binding assay): 990 ± 200 nM | ΔTm (1 equiv.) [6]: 6 °C | ΔTm (2 equiv.) [6]: 10 °C | Binding preference among RNAs [1]: preferentially binds to 5’CAG/3’GAC and 5’CAG/3’GCC | Binding stoichiometry to 5’CAG/3’GCC (RNA 5’CAG/3’GCC): stoichiometric amounts | Binding stoichiometry to 5’CAG/3’GAC (RNA 5’CAG/3’GAC): stoichiometric amounts | Effect on ATP2A1 splicing [7]: exacerbated splicing abnormalities of ATP2A1 | Toxicity as assessed by cell morphology [8]: strongest morphological changes

N=C(N)Nc1ccc(OC(=O)c2ccc(NC(=N)N)cc2)cc1 [Compound D6, 4-guanidinophenyl 4-guanidinobenzoate]
ΔTm (1 equiv.) [6]: 3 °C | ΔTm (2 equiv.) [6]: 9 °C | Fold more potent than the other compounds studied (r(CAG)12-MBNL1 complex; TR-FRET IC50): at least 20 fold | IC50 (r(CAG)12-MBNL1 complex; pre-formed r(CAG)12-MBNL1 complex, TR-FRET): 3000 nM | Concentration giving statistically significant improvement of NCOR2 mis-splicing ([7]; HD fibroblasts, 48 h): 100 to 300 µM and 50 to 300 µM | Effect on ATP2A1 splicing [7]: most significantly improved ATP2A1 mis-splicing | Effect on MAPT pre-mRNA splicing ([9]; neuroblastoma cell line expressing 74 r(CAG) repeats): slightly worsens the splicing of the MAPT pre-mRNA toward the DM-like phenotype | Concentration giving statistically significant improvement of ATP2A1 splicing [9, 12]: 100 to 300 µM | Concentration giving statistically significant improvement of NCOR2 splicing [9, 12]: 100 to 300 µM | Effect on splicing of other tested transcripts ([10]; control cell lines that do not express toxic r(CAG)exp): does not affect the splicing | Effect on MAPT pre-mRNA splicing ([10]; normal neuroblastoma cell line): more pronounced effect | Effect on cell morphology ([8]; increasing concentration of D6): cell morphology is not affected | Toxicity as assessed by cell morphology [8]: least amount of toxicity | Effect on nuclear r(CAG)exp foci [11]: does not disrupt the formation of nuclear r(CAG)^exp foci; also recorded: does not significantly affect the number or the intensity of nuclear r(CAG)^exp foci

Cn1cc(NC(=O)c2cc(NC(=O)CN=C(N)N)cn2C)cc1C(=O)NCCC(=N)N [NTSP, netropsin]
Binding preference among RNAs [1]: slight preference for 5’CCG/3’GUC

CCN(CC)CCCC(C)Nc1c2ccc(Cl)cc2nc2ccc(OC)cc12 (stereo not drawn) [QNC, Quinacrine]
Binding preference among RNAs [1]: prefers to bind 5’CAG/3’GCC
